Source: PubChem (several laboratories)
Phagocyt inh: blocks phagocytosis by macrophages. actives 0.07% (n = 110,000). inhibition, % at 5 µM. J774A.1 macrophage IgG-bead phagocytosis, imaging. AID 1029;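 active = inhibition above the mean of the plate negative controls plus 5 SD, cut at about 13% in these data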;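 also: phagocytic index as fraction of beads internalized from green versus red external bead signal; plate controls were DMSO negative control for no effect and cytochalasin-D positive control for full effect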
Cav3 T inh: human Cav3.2 channel inhibition, primary screen; O95180; Cav3.2-expressing cells, Fluo-4 calcium fluorescence FDSS; active compounds read low; B-score at 10 µM; actives 4% (n = 100,000); AID 449739;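 active = single-dose well whose peak fluorescence ratio is a statistical outlier from its plate by either plate-standardised score or position-corrected B-score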
Measles CPE: protection of cells from measles virus | Measles virus-infected cells, CPE protection, absorbance | protection (pct of control), % at 4 µM | actives 1.5% (n = 140,000) | AID 841; in the data active = protection mostly above about 24%, no sharp cut-off; inactive = mostly below about 26%
hDAT+cocaine: human DAT dopamine uptake with cocaine, either direction | AID 449768 | B-score at 10 µM | actives 1.3% (n = 110,000) | Q01959 | LLC-PK1 hDAT cells, [14C]-dopamine uptake with cocaine IC80; actives deviate in either direction;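 active = Z score or B-score, a plate-position-corrected score, falls beyond the plate's 99.7% confidence bounds, in either direction; inactive = both scores lie inside the 99.7% bounds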;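 also: scored against the spread of the other compound wells on the same plate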
Pyk2 oligo antag: Pyk2 (human) oligomerization antagonism. Q14289. Q293 cells, Pyk2 FERM NanoBiT luminescence; active compounds read low. z-score (the deposit names both 25 µM and 10 µM). actives 0.83% (n = 99,000). AID 1347419;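 active = Z-score of -3 or lower, scaled per plate to the spread of control and sample wells; inactive = z-score above -3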;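 also: negative z-score means lost luminescence so less FERM oligomerization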
HIV Rev-RRE inh: disrupts HIV-1 Rev binding to RRE RNA; Rev peptide-RRE RNA binding, FRET; inhibition, % at 8 µM; actives 0.79% (n = 97,000); AID 704;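 active = inhibition above the screen-wide mean plus 3 SD, cut at about 35% in these data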;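 also: 0% = median DMSO wells and 100% = median Neomycin B control wells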
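Probe or stimulus: fluorescein-Rev peptide as binding partner; assay system: Cy5-tagged RRE RNA duplex with fluorescein-tagged Rev peptide; timing: 5 min compound–RNA preincubation, then 15 min with peptide, 25 °C; medium: HEPES pH 7.5 buffer with KCl, MgCl2, NaCl and EDTA; signal: fluorescein-to-Cy5 FRET, 480 nm excitation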
Starred values were filed as active, the others as inactive; · = no result shown; [ ] = dose if it differs, or a comment. Only some compounds are listed: those with a hit (about 5.9% of all), similar ones and a draw of the others.

SMILES	Phagocyt inh	Cav3 T inh	Measles CPE	hDAT+cocaine	Pyk2 oligo antag	HIV Rev-RRE inh
O=S(=O)(c1ccccc1)c1nc(-c2ccco2)oc1NCCCN1CCOCC1	0	0.7	4	0.038	-0.65	3
C=CCn1c(COc2ccccc2F)nnc1SCCN1C(=O)c2ccccc2C1=O	-13	·	2	·	·	·
CC(OC(=O)C1CCN(S(=O)(=O)c2ccc(Cl)cc2)CC1)C(=O)N1CCc2ccccc21 (configuration not stated)	-2	-4.7*	27	-0.33	0.1	15
COc1ccc(N(CC(=O)NN=C2CCCC2)S(=O)(=O)c2ccccc2)cc1	·	0.93	44*	-0.97	-0.36	7
COc1cc(C(=O)Nc2ccc(S(=O)(=O)N3CCc4ccccc43)cc2)cc(OC)c1OC	-1	-5.3*	3	1.4	-2.9	0
Cc1nc(NC(=O)c2cc3c(s2)CCCCC3)sc1C(=O)N(C)C	-1	0.091	9	2.3*	-0.51	7
COCCn1c(=NC(=O)CSCC(=O)NC2CCCCC2)sc2cc(OC)ccc21	0	-0.41	19	-0.25	0.75	12
N#CC12CCCCC1CC1CCCCC1(C#N)N2Cc1cccnc1 (configuration not stated)	0	0.19	113*	0.23	0.99	2
O=C(COc1ccccc1)Nc1nnc(-c2ccc(Cl)s2)o1	0	-4.8*	10	-0.47	·	2
CCC(C(=O)NC1CCCCC1)n1c(SCc2cccc(C)c2)nc2ccncc21 (configuration not stated)	·	-3.5	4	-0.47	·	·
COc1cc2cc(CN(Cc3cccnc3)C(=O)NCc3ccccc3)c(=O)[nH]c2cc1OC	-1	1.1	48*	-0.0093	0.41	0
Cc1ccccc1Cn1nc(C)c(NC(=O)/C=C/c2cnn(C)c2)c1C	-1	·	4	·	·	·
O=C(C1CC(c2ccc(F)cc2)=NO1)N1CCCc2ccccc21 (configuration not stated)	·	-1.4	2	1.1	-0.1	4
O=C(Nc1nncs1)c1cccnc1Cl	-6	·	17	·	·	·
O=C(OC(c1ccccc1)c1nccc2ccccc12)c1cc([N+](=O)[O-])cc([N+](=O)[O-])c1 (configuration not stated)	-7	·	4	·	·	·
CCOC(=O)C1=C(c2cccc(Oc3ccccc3)c2)NC(=S)NC1C (configuration not stated)	·	-8.3*	30	0.7	-2.2	2
COc1ccc(OC)c(C2C3CN(C(C)C)CC=C3C(C#N)=C(N)C2(C#N)C#N)c1 (configuration not stated)	-2	0.24	9	-1.5	-0.3	82*
Cc1ccc(/C=C/c2nc3ccccc3c(=O)n2CCc2ccccc2)cc1	-4	·	61*	·	·	·
O=C1CC2(CCCCCC2)Oc2ccc(Cl)cc21	·	0.52	·	0.7	·	·
CCOC(=O)C(=O)/C(=C\N(C)C)c1onc(-c2c(Cl)cccc2Cl)c1C(=O)OC	0	·	11	0.0036	1.1	-1
CC(C)CC(COCc1cccc(Cl)c1)N1CCN(C(=O)c2ccc(C(F)(F)F)cc2)CCC1=O (configuration not stated)	·	-0.65	5	-0.13	·	·
O=C(CN1C(=O)S/C(=C\c2ccc(Cl)cc2)C1=O)NNC(=O)c1ccccc1O	·	·	6	·	-0.24	·
CCCN1CCC(=O)N([C@H](CSc2ccc(OC)cc2)c2ccccc2)CC1	·	1.3	·	-0.023	·	·
C=CCN1C=CC(=C/C=C(/C#N)C(=O)OCC)C=C1	·	-6.4*	34	-2.6*	-0.27	138*[fluorescence artefact?]
Cc1cccc2nc(CSc3ccccc3C(=O)O)cn12	-4	·	54*	·	·	·
SMILES	Phagocyt inh	Cav3 T inh	Measles CPE	hDAT+cocaine	Pyk2 oligo antag	HIV Rev-RRE inh
CCOc1ccc(-c2nnc(Nc3ccc(OC)c(C(=O)N4CCCCC4)c3)c3ccccc23)cc1	·	·	3	·	·	·
CCC(C)n1c(=O)c(C(=O)Nc2ccccc2S(N)(=O)=O)c(O)c2ccccc21 (configuration not stated)	0	-3.4*	4	-0.28	-1.3	·
Cc1ccc(/C=C/C(=O)Nc2nnc(C)s2)o1	·	·	20*	·	·	·
O=C(COc1ccccc1C(=O)c1cnn(-c2ccccc2)c1)Nc1ccccc1	-4	·	36	·	·	·
CCN1CC=C2C(C#N)=C(N)C(C#N)(C#N)C(CCc3ccccc3)C2C1 (configuration not stated)	-1	-2.4	10	1.5	-0.82	86*[fluorescence artefact?]
O=C(Nc1nccs1)C(NS(=O)(=O)c1ccc(Br)s1)c1ccccc1 (configuration not stated)	-3	-5.8*	3	0.56	-1.9	0
CC(=O)Nc1sc(C)c(C)c1C(=O)OC1CCOC1=O (configuration not stated)	-1	·	37*	-0.66	0.12	-1
